The values that follow come from ChEMBL document CHEMBL3992505, “Optimization of substituted imidazobenzodiazepines as novel asthma treatments” (Eur J Med Chem, 2017).

The structures appear in SMILES notation. Activity calls are given as the source filed them.

Data set [1] can be described thus: Half life in mouse brain at 5 mg/kg, ip by LC/MS/MS analysis. It counts as ADME, organism-based.
In data set [2] the test system is Blood. The data set can be described thus: AUC (0 to t) in mouse blood assessed as (S)-7-Methoxy-N-methyl-9-oxo-11,12,13,13a-tetrahydro-9H-benzo[e]imidazo[5,1-c]pyrrolo[1,2-a][1,4]diazepine-1-carboxamide at 5 mg/kg, ip by LC/MS/MS analysis. It counts as ADME, organism-based. As to conditions: in vivo.
Data set [3] can be described thus: Elimination rate constant in mouse brain at 5 mg/kg, ip by LC/MS/MS analysis. Format: ADME, organism-based.
Data set [4] can be described thus: Elimination rate constant in mouse blood at 5 mg/kg, ip by LC/MS/MS analysis. It counts as ADME, organism-based.
Data set [5] has as its target T1, GABA-A receptor; alpha-1/beta-3/gamma-2 (Homo sapiens, UniProt P14867+P18507+P28472).
T1 sequence (P14867 whole entry): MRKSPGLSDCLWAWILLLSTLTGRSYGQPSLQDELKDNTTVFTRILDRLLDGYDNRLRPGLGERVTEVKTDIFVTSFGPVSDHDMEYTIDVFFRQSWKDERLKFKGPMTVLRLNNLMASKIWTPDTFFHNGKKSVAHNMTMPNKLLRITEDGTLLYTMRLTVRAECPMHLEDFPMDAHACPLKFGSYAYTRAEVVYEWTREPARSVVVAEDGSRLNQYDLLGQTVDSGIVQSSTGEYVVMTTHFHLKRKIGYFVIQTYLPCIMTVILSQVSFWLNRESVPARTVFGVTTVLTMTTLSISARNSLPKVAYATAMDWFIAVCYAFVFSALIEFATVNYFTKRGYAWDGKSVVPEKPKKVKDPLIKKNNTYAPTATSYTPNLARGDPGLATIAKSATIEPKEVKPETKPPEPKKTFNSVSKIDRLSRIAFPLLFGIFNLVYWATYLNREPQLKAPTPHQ
T1 sequence (P18507 whole entry): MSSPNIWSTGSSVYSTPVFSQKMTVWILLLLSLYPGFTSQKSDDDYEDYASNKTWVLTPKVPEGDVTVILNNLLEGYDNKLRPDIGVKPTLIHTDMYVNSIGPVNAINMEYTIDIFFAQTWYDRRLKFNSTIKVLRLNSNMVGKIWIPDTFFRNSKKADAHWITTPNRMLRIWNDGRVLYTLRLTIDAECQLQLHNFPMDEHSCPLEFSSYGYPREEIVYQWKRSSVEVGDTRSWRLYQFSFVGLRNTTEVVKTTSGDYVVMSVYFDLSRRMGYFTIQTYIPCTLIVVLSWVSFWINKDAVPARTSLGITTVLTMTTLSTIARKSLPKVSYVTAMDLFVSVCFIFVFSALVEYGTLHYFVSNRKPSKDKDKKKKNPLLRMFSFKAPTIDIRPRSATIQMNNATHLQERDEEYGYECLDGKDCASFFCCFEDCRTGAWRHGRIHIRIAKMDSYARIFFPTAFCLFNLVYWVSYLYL
T1 sequence (P28472 whole entry): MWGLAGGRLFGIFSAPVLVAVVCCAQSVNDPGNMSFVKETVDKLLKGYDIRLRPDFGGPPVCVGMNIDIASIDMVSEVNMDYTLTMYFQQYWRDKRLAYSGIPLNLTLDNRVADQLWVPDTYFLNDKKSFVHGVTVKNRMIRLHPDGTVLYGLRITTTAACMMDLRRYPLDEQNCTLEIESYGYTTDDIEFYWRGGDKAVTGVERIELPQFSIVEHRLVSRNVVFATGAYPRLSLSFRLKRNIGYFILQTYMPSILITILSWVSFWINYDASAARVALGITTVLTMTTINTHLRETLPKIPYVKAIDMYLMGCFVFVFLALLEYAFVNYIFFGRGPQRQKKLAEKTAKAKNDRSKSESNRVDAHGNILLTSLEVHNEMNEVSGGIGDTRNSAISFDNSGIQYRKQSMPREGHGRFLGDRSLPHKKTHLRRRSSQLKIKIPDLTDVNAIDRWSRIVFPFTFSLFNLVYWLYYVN
The experiment in a line: Activity at GABAA alpha1beta3gamma2 receptor (unknown origin) expressed in HEK293T cells assessed as potentiation of GABA-mediated increase in channel current under holding potential at -80 mV at 1 uM by patch clamp assay. It counts as cell-based. On the technique in general: Patch clamp records ionic current or voltage across a cell membrane.

Data set [6] can be described thus: Cytotoxicity in HEK293 cells after 48 hrs by Cell-titer Glo reagent based assay. As to conditions: human, read-out: LD50. The essentials: (§1)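 Cells (HEK293, HepG2 or BEAS2B) exposed to compounds at a range of concentrations for 48 h; viability read by Cell-Titer Glo luminescence. Normalized to DMSO (negative) and 3-dibutylamino-1-(4-hexyl-phenyl)-propan-1-one at 150 μM final in DMSO (positive).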

Data set [7] deals with Blood. The experiment in a line: Half life in mouse blood assessed as (S)-7-Methoxy-N-methyl-9-oxo-11,12,13,13a-tetrahydro-9H-benzo[e]imidazo[5,1-c]pyrrolo[1,2-a][1,4]diazepine-1-carboxamide at 5 mg/kg, ip by LC/MS/MS analysis. It counts as ADME, organism-based. As to conditions: in vivo.
Data set [8] has as its system Blood. The experiment in a line: Drug metabolism in mouse blood assessed as (S)-7-Methoxy-9-oxo-11,12,13,13a-tetrahydro-9H-benzo[e]imidazo[5,1-c]pyrrolo[1,2-a][1,4]di-azepine-1-carboxylic acid formation at 5 mg/kg, ip by LC/MS/MS analysis. Format: ADME, organism-based. As to conditions: in vivo.
Data set [9] concerns Blood. The experiment in a line: Half life in mouse blood at 5 mg/kg, ip by LC/MS/MS analysis. Format: ADME, organism-based. As to conditions: in vivo.
In another data set the test system is Brain. The data set can be described thus: Cmax in mouse brain at 5 mg/kg, ip by LC/MS/MS analysis. It counts as ADME, organism-based. The arrangement: dose 5 mg/kg, route intraperitoneal. As to conditions: in vivo.
Data set [10] has as its system Liver. The experiment in a line: Metabolic stability in mouse liver microsomes assessed as compound remaining at 10 uM after 1 hr by LC-MS/MS analysis. It counts as ADME, microsome. In a few lines:
(§2)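 Compound stability was measured in human or mouse liver microsomes as percent remaining after 1 h. Data came from two independent experiments, each run in triplicate.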

Data set [11] has as its system Blood. The experiment in a line: Tmax in mouse blood assessed as (S)-7-Methoxy-N-methyl-9-oxo-11,12,13,13a-tetrahydro-9H-benzo[e]imidazo[5,1-c]pyrrolo[1,2-a][1,4]diazepine-1-carboxamide at 5 mg/kg, ip by LC/MS/MS analysis. It counts as ADME, organism-based. As to conditions: in vivo.
A short description of data set [12]: Elimination rate constant in mouse lung at 5 mg/kg, ip by LC/MS/MS analysis. Format: ADME, organism-based.
The nature of data set [13]: Cmax in mouse lung at 5 mg/kg, ip by LC/MS/MS analysis. It counts as ADME, organism-based. More on the design: dose 5 mg/kg, route intraperitoneal.
The species named for another data set is Cavia porcellus. The data set can be described thus: Inhibition of substance P-induced smooth muscle contractile force in guinea pig tracheal rings at 16 uM after 1 hr. It counts as functional.
In data set [14] the test system is Liver. The experiment in a line: Metabolic stability in human liver microsomes assessed as compound remaining at 10 uM after 1 hr by LC-MS/MS analysis. It counts as ADME, microsome. The essentials:
as §2
In general terms: Microsomes from liver hold many membrane-bound enzymes, among them those of drug oxidation.

The test system of data set [15] is Blood. The data set can be described thus: Elimination rate constant in mouse blood assessed as (S)-7-Methoxy-N-methyl-9-oxo-11,12,13,13a-tetrahydro-9H-benzo[e]imidazo[5,1-c]pyrrolo[1,2-a][1,4]diazepine-1-carboxamide at 5 mg/kg, ip by LC/MS/MS analysis. It counts as ADME, organism-based. As to conditions: in vivo.
A short description of data set [16]: Half life in human liver microsomes at 10 uM by LC-MS/MS analysis. Format: ADME, microsome.
Data set [17] in a line: Half life in mouse lung at 5 mg/kg, ip by LC/MS/MS analysis. Format: ADME, organism-based.
Data set [18] can be described thus: Cytotoxicity in human HepG2 cells after 48 hrs by Cell-titer Glo reagent based assay. As to conditions: read-out: LD50. The essentials: as §1
Data set [19] relates to Liver. The data set can be described thus: Half life in mouse liver microsomes at 10 uM by LC-MS/MS analysis. Format: ADME, microsome. As to conditions: microsomes, 10 µM.

Regarding `COc1ccc2c(c1)C(=O)N1CCC[C@H]1c1c(C(=O)N(C)C)ncn1-2`, the half-life in [1] amounted to 10.3 min; in data set [17], 11.7 min. The AUCt with Blood [2] is 64675 ng·min/mL. In addition, the k el in [3] is 0.00112 s⁻¹; in [4], 0.0013 s⁻¹; in [12], 0.000983 s⁻¹. In addition, the Activity in data set [5] fell in the range of 161 to 179%. Besides, the CC50 at 48 h in [6] and in [18] was over 400 µM in each case. For the same compound, the values for the t1/2 in the data set with Blood [7], with Blood [9] and in the data set with Liver [19] were 24.3 min, 8.8 min and 63.3 min, respectively. For the same compound, the Drug metabolism result in the data set on Blood [8] is “Metabolite_Notdetected”. Moreover, the Cmax was 123 ng/g in the data set with Brain and 30 ng/g in [13]. For the same compound, the Stability in the data set with Liver [10] was found to be 82.5%; in the data set with Liver [14], 92.4%. The Tmax in the data set on Blood [11] was 40 min. The inhibition entry in the data set filed under Cavia porcellus was “Active”. Moreover, the Kel in the data set on Blood [15] was found to be 0.028 min⁻¹. Moreover, the half-life at 10 µM in data set [16] is 705 min.

The term half-life denotes the time needed for the level to fall by half in the phase considered. A high value points to slow loss. For orientation: Cmax means the peak of the concentration-time curve. One may read the Tmax as the time at which the peak concentration occurs.
